Source: ChEMBL document CHEMBL4024777, “Discovery of LY3104607: A Potent and Selective G Protein-Coupled Receptor 40 (GPR40) Agonist with Optimized Pharmacokinetic Properties to Support Once Daily Oral Treatment in Patients with Type 2 Diabetes Mellitus” (J Med Chem, 2018)
≈ marks a conversion by molar mass, not a printed value. Calls of active or inactive are those of the source. No cut-off for these calls is given here.

Assays:
[1] = Aqueous solubility of the compound at pH 7.4; assay type: physicochemical
Summary of the method: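 Solubility was measured by DMSO/aqueous precipitation at pH 7.4 and reported as the last soluble concentration.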

[2] = Lipophilicity, log P of the compound; assay type: physicochemical; details: octanol/water
[3] = Metabolic stability in rat microsomes assessed as compound metabolized after 30 mins; assay type: ADME, Microsome; details: read-out: Drug metabolism
Summary of the method: (§1)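 Compound incubated 30 min with liver microsomes from mouse, rat, dog or human. Percent of compound metabolized recorded, as mean (SEM, n).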

[4] = target: T1, Free fatty acid receptor 1 (Homo sapiens, UniProt O14842); test: Agonist activity at human GPR40 receptor expressed in HEK293 cells assessed as increase in intracellular calcium flux after 2.5 hrs measured over 3 mins by calcium 4 dye-based FLIPR assay; assay type: functional, cell-based
Summary of the method: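 Calcium flux was read by FLIPR in cells carrying recombinant human GPR40. Percent stimulation is relative to the response to 100 µM linoleic acid. EC50 is reported with SEM and n.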

[5] = Intrinsic clearance in human microsomes; assay type: ADME, Microsome
[6] = Metabolic stability in mouse microsomes assessed as compound metabolized after 30 mins; assay type: ADME, Microsome; details: read-out: Drug metabolism; summary of the method: as §1
[7] = Drug metabolism in dog hepatocytes assessed as N-dealkylation; assay type: ADME, cell-based, Canis lupus familiaris, Hepatocyte
[8] = Metabolic stability in dog microsomes assessed as compound metabolized after 30 mins; assay type: ADME, Canis lupus familiaris, Microsome; details: read-out: Drug metabolism; summary of the method: as §1
[9] = Clearance in type 2 diabetes patient; assay type: ADME; details: human, in vivo
[10] = Dissociation constant, pKa of the compound; assay type: physicochemical
[11] = Drug metabolism in rat hepatocytes assessed as N-dealkylation; assay type: ADME, cell-based, Hepatocyte
[12] = Drug metabolism in dog hepatocytes assessed as glucuronidation; assay type: ADME, cell-based, Canis lupus familiaris, Hepatocyte
[13] = Drug metabolism in rat hepatocytes assessed as glucuronidation; assay type: ADME, cell-based, Hepatocyte
[14] = Intrinsic clearance in human hepatocytes; assay type: ADME, cell-based, Hepatocyte
[15] = target: T1, Free fatty acid receptor 1; test: Competitive displacement of [3H]-TAK-875 from full length human recombinant GPR40 expressed in HEK293 cell membranes after 2 hrs by scintillation counting
Summary of the method: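 Binding was measured as competitive inhibition of [3H]-TAK875 (fasiglifam) binding to membranes from cells overexpressing recombinant human GPR40. Ki is reported with SEM and n.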

[16] = target: T1, Free fatty acid receptor 1; test: Agonist activity at human GPR40 receptor expressed in HEK293 cells assessed as increase in intracellular calcium flux after 2.5 hrs measured over 3 mins by calcium 4 dye-based FLIPR assay relative to linoleic acid; assay type: functional, cell-based
Summary of the method: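 Human GPR40 calcium flux was read on FLIPR. Percent stimulation is expressed against the response to 100 uM linoleic acid.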

[17] = Metabolic stability in human microsomes assessed as compound metabolized after 30 mins; assay type: ADME, Microsome; details: read-out: Drug metabolism; summary of the method: as §1
[18] = Drug metabolism in mouse hepatocytes assessed as N-dealkylation; assay type: ADME, cell-based, Hepatocyte
[19] = Drug metabolism in dog hepatocytes assessed as oxidation; assay type: ADME, cell-based, Canis lupus familiaris, Hepatocyte
[20] = Drug metabolism in rat hepatocytes assessed as oxidation; assay type: ADME, cell-based, Hepatocyte
[21] = system: Rattus norvegicus; test: Antidiabetic activity in po dosed Zucker fa/fa rat assessed as reduction in blood glucose AUC administered daily for 21 days followed by OGTT at 1 hr after compound dosing and measured 60 mins post glucose challenge by oral glucose tolerance test; assay type: functional
[22] = Drug metabolism in mouse hepatocytes assessed as glucuronidation; assay type: ADME, cell-based, Hepatocyte
[23] = Drug metabolism in mouse hepatocytes assessed as oxidation; assay type: ADME, cell-based, Hepatocyte
[24] = Volume of distribution in type 2 diabetes patient; assay type: ADME; details: human, in vivo
[25] = Drug metabolism in mouse hepatocytes assessed as O-dealkylation; assay type: ADME, cell-based, Hepatocyte
[26] = Drug metabolism in dog hepatocytes assessed as O-dealkylation; assay type: ADME, cell-based, Canis lupus familiaris, Hepatocyte
[27] = system: Rattus norvegicus; test: Antidiabetic activity in Zucker fa/fa rat assessed as reduction in blood glucose AUC at 1 mg/kg, po administered for 1 day followed by OGTT at 1 hr after compound dosing and measured 60 mins post glucose challenge by oral glucose tolerance test; assay type: functional, organism-based
[28] = Drug metabolism in rat hepatocytes assessed as O-dealkylation; assay type: ADME, cell-based, Hepatocyte
[29] = Drug metabolism in mouse hepatocytes assessed as desmethylation; assay type: ADME, cell-based, Hepatocyte
[30] = Drug metabolism in rat hepatocytes assessed as desmethylation; assay type: ADME, cell-based, Hepatocyte
[31] = Drug metabolism in dog hepatocytes assessed as desmethylation; assay type: ADME, cell-based, Canis lupus familiaris, Hepatocyte

T1 sequence (O14842 whole entry): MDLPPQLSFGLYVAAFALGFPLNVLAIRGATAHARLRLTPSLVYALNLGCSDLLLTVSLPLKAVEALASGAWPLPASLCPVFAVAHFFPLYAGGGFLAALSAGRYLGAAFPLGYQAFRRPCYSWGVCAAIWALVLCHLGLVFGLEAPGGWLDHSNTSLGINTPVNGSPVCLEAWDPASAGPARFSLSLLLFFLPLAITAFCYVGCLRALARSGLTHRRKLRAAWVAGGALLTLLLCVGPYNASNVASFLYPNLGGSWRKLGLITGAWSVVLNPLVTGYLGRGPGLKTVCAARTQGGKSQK

Row | SMILES | solubility [1] [µM] | metabolised at 0.5 h [3] [%] | EC50 [4] [nM] | K [5] [h⁻¹] | metabolised at 0.5 h [8] [%] | clearance [9] [mL/min] | pKa [10] | Drug metabolism [12] | Drug metabolism [13] | K [14] [h⁻¹] | Ki [15] [nM] | %max [16] [%] | Drug metabolism [19] | Drug metabolism [20] | ED90 [21] [mg/kg] | Drug metabolism [22] | Drug metabolism [23] | Vd [24] [L] | other results
1 | CC#C[C@@H](CC(=O)O)c1ccc(OCc2ccc(N3CCC4(CCc5ccccc54)CC3)s2)cc1 | 70 to 89 (≈ 34 to 43.2 µg/mL) | 98 | 8 | 0.109 | 93 | 517 to 717 | 3.4 to 7.9 | Metabolite_Detected | Metabolite_Detected | 0.23 | 8.2 | 50 | Metabolite_Detected | Metabolite_Detected | 14.2 | Metabolite_Detected | Metabolite_Detected | 443 to 885 | logP [2]: 5; metabolised at 0.5 h [6]: 98%; Drug metabolism [7]: Metabolite_Detected; Drug metabolism [11]: Metabolite_Detected; metabolised at 0.5 h [17]: 44%; Drug metabolism [18]: Metabolite_Detected
2 | CC#C[C@@H](CC(=O)O)c1ccc(OCc2ccc(CN3CCC4(C=Cc5ccccc54)CC3)cc2)cc1 [LY2881835] | 61 to 80 (≈ 30 to 39.3 µg/mL) | 64 |  | 0.033 | 65 | 183 | 4.1 to 8.1 | Metabolite_Detected | Metabolite_Detected |  |  | 62 | Metabolite_Detected | Metabolite_Detected | 1 | Metabolite_Detected | Metabolite_Detected | 111 | Drug metabolism [25]: Metabolite_Detected; Drug metabolism [26]: Metabolite_Detected; Activity [27]: Active; Drug metabolism [28]: Metabolite_Detected
3 | CC#C[C@@H](CC(=O)O)c1ccc(OCc2ccc(CN3CCCc4cccc(OC)c43)s2)cc1 | > 100 | 62 | 3 | 0.0048 | 18 | 183 to 233 | 3.4 to 6 | Metabolite_Detected | Metabolite_Detected | 0.17 | 27 | 51 |  |  | 3.3 | Metabolite_Detected |  | 244 to 358 | Drug metabolism [29]: Metabolite_Detected; Drug metabolism [30]: Metabolite_Detected; Drug metabolism [31]: Metabolite_Detected
